The target in data set [1] is Cholinesterase (Equus caballus) (UniProt P81908). Description: Inhibition of equine BChE at 100 uM using S-butyrylthiocholine chloride as substrate by Ellman's method. On the technique in general: DTNB colorimetry detects thiols as they appear.
For data set [2], the target named is T1, Cholinesterase (Equus caballus, UniProt P81908). Description: Inhibition of equine BChE using S-butyrylthiocholine chloride as substrate by Ellman's method. An outline of the steps:
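IC50 values are the mean ± SD of three independent experiments.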

Data set [3] deals with T1, Cholinesterase. Nature of the data set: Mixed-type inhibition of equine BChE using S-butyrylthiocholine chloride as substrate assessed as free enzyme by Lineweaver-Burk reciprocal plot method.
Data set [4] addresses T1, Cholinesterase. Nature of the data set: Mixed-type inhibition of equine BChE using S-butyrylthiocholine chloride as substrate assessed as enzyme-substrate complex by Lineweaver-Burk reciprocal plot method.
The nature of data set [5]: Antioxidant activity assessed as ABTS free radical scavenging activity at 100 uM after 1 min by spectrophotometry.
Data set [6] is described as follows: Antioxidant activity assessed as ABTS free radical scavenging activity after 1 min by spectrophotometry.
The nature of data set [7]: Cytotoxicity against mouse NSC-34 cells assessed as cell viability after 48 hrs by MTS assay. Conditions: nsc-34, 48 h. The format is cell-based. A general note: Tetrazolium assays rely on reduction of a dye to a coloured formazan, in cell work by metabolically active cells.
In data set [8] the target is Acetylcholinesterase (Electrophorus electricus) (UniProt O42275). Description: Inhibition of electric eel AChE at 100 uM using acetylthiocholine iodide as substrate by Ellman's method.

The source made the active and inactive calls. The calls are words filed in the database; no cut-off is given here.

T1 sequence (P81908 whole entry): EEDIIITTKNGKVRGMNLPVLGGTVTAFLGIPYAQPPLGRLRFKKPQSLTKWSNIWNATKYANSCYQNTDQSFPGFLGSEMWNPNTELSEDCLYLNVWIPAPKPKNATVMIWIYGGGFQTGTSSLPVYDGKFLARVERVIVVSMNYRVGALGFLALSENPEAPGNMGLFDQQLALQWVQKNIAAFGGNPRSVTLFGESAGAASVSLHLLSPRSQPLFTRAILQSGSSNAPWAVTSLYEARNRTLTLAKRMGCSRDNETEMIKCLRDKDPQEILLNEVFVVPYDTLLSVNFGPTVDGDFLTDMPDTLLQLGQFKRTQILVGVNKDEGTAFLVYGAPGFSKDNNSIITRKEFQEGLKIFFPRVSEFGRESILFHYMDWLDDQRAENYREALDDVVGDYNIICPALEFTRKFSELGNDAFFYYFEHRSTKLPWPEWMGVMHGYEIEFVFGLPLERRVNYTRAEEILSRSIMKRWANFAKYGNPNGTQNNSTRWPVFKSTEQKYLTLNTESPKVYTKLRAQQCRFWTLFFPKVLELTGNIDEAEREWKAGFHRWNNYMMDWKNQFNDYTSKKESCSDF
Sequence of Cholinesterase (Equus caballus) (P81908 whole entry): as above
Sequence of Acetylcholinesterase (Electrophorus electricus) (O42275 24-633 limits assumed): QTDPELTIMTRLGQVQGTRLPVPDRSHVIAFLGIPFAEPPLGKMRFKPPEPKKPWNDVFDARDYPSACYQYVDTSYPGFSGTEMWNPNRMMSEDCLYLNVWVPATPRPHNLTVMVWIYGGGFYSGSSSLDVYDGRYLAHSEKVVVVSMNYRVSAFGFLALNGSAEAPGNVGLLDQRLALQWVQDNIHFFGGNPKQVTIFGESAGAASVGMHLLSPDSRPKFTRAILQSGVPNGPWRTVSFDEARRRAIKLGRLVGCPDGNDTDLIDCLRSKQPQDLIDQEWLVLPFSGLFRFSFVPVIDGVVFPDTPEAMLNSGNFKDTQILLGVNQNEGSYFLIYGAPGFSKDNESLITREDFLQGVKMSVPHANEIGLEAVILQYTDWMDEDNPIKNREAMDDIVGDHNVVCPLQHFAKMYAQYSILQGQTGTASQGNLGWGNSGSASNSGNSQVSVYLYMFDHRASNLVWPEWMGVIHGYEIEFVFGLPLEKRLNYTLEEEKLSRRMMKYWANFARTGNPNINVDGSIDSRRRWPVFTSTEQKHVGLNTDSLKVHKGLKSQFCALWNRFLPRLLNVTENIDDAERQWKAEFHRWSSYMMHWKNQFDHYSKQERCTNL

`Oc1ccc(-c2cc3cccc(Cl)c3o2)cc1`: the inhibition in data set [1] stood at 77%. Further, the IC50 at Cholinesterase [2] came out at 30.3 µM; in data set [6], 67.6 µM. Further, the Ki at Cholinesterase [3] was 5 µM; on Cholinesterase [4] it was 87.4 µM. The INH in data set [5] is 62.4%. Besides, the Activity entry in data set [7] is listed as “Non-toxic”.

With `Oc1ccc(-c2cc3cc(Br)ccc3o2)cc1`, the inhibition in data set [1] is 16.6%. Further, the IC50 against Cholinesterase [2] was > 100 µM. In data set [5], the INH is listed as 15%.

On to `Cc1c(C)c2c(c(C)c1O)CCC(C)(C(=O)O)O2` (stereo unspecified) [TROLOX], for which the IC50 in data set [6] (ABTS free radical) was determined as 13 µM.

For the compound `COc1ccc(-c2cc3cccc(Cl)c3o2)cc1`, in data set [1], the inhibition turned out to be 5%. For the same compound, the IC50 against Cholinesterase [2] is > 100 µM.

With `Cc1cccc2cc(-c3ccc(O)cc3)oc12`, the inhibition in data set [1] stood at 58%. In addition, the figures for the IC50 (against Cholinesterase [2]; in data set [6] (ABTS free radical)) were 77 µM and 53.5 µM, respectively. In data set [5], the INH is listed as 72%.

`Brc1cccc2cc(-c3ccccc3)oc12`: the inhibition in data set [8] was determined as 4%; in data set [1] it was 12%. In addition, at Cholinesterase [2], the IC50 is > 100 µM.

For the compound `Oc1ccc(-c2cc3ccccc3o2)cc1`, the inhibition entry in data set [8] and in data set [1] was “inactive” each time. Further, the IC50 against Cholinesterase [2] was > 100 µM. Besides, the INH in data set [5] was 24%.

The compound `Oc1ccc(-c2cc3cc(Cl)ccc3o2)cc1` had an inhibition in data set [1] of 15%. Besides, on Cholinesterase [2], the IC50 is > 100 µM. In data set [5], the INH stood at 15%.

In the case of `COc1ccc(-c2cc3ccccc3o2)cc1`, the inhibition result in data set [8] and in data set [1] was “inactive” throughout. Further, the IC50 against Cholinesterase [2] was > 100 µM.

For `c1ccc(-c2cc3ccccc3o2)cc1`, the inhibition result in data set [8] was “inactive”. Besides, the inhibition in data set [1] came out at 6%. At Cholinesterase [2], the IC50 was > 100 µM.

`Cc1ccc2oc(-c3ccc(O)cc3)cc2c1`: the inhibition in data set [8] was 4.8%; in data set [1], 19%. Further, the IC50 against Cholinesterase [2] is > 100 µM. In data set [5], the INH was 31%.

Consider `Oc1ccc(-c2cc3cccc(Br)c3o2)cc1`, for which the inhibition in data set [1] stood at 54%. Further, the IC50 against Cholinesterase [2] was determined as 82.5 µM; in data set [6] (ABTS free radical), 93.6 µM. Moreover, the INH in data set [5] stood at 53%.

For orientation: inhibition means the share of the control response that was lost under treatment. The term IC50 denotes the concentration that gives 50% inhibition. By Ki is commonly meant the equilibrium dissociation constant of an inhibitor or competing ligand from its target.

The record behind these values is ChEMBL document CHEMBL3792316, “2-Phenylbenzofuran derivatives as butyrylcholinesterase inhibitors: Synthesis, biological activity and molecular modeling” (Bioorg Med Chem Lett, 2016).
